Paper PMC7781173 (Amino Acids, 2021)

Key:
human C5 [1] = target: T1, human C5 (Homo sapiens, UniProt P01031); assay: Ex vivo human whole blood assay; type: cell-based; conditions: summary statement
Method in brief: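 Fresh blood from healthy volunteers, anticoagulated with lepirudin at 50 μg/mL. Pre-treated with test compound (1 nM to 1 μM) for 30 min at 37 °C, then stimulated with E. coli O111:B4 LPS at 200 ng/mL for 24 h at 37 °C. Centrifuged at 2000×g for 10 min at 4 °C; plasma C5a quantified by commercial ELISA. Concentration–response format.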

C5b = conditions: prevents assembly of the MAC; ref Yee et al. [2015]; cited from earlier work
C5 = conditions: background statement, reference not given; cited from earlier work
human C5 [2] = target: T1, human C5; conditions: ref Hoarty et al. [2015]; Ricardo et al. [2017]; cited from earlier work
rodent C5 = conditions: ref Hoarty et al. [2015]; Ricardo et al. [2017]; cited from earlier work

T1 sequence (P01031 19-673 limits assumed): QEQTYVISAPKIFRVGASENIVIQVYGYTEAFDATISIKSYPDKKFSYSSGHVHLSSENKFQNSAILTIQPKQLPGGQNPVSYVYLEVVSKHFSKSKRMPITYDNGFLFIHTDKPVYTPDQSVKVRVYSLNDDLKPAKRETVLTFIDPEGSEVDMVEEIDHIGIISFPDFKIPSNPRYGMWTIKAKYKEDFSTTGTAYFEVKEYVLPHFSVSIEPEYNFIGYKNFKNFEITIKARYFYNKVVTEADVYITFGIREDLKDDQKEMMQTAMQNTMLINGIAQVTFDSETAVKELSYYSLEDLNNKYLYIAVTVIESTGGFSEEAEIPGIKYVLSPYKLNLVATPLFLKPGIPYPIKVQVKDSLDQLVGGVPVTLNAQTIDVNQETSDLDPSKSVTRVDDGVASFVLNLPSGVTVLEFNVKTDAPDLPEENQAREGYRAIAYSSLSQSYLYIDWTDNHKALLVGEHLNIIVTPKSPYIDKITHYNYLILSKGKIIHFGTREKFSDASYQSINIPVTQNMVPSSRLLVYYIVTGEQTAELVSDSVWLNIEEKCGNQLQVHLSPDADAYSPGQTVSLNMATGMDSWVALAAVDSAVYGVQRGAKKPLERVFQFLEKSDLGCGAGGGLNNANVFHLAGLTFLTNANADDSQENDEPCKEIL
T1 sequence (P01031 678-1676 limits assumed): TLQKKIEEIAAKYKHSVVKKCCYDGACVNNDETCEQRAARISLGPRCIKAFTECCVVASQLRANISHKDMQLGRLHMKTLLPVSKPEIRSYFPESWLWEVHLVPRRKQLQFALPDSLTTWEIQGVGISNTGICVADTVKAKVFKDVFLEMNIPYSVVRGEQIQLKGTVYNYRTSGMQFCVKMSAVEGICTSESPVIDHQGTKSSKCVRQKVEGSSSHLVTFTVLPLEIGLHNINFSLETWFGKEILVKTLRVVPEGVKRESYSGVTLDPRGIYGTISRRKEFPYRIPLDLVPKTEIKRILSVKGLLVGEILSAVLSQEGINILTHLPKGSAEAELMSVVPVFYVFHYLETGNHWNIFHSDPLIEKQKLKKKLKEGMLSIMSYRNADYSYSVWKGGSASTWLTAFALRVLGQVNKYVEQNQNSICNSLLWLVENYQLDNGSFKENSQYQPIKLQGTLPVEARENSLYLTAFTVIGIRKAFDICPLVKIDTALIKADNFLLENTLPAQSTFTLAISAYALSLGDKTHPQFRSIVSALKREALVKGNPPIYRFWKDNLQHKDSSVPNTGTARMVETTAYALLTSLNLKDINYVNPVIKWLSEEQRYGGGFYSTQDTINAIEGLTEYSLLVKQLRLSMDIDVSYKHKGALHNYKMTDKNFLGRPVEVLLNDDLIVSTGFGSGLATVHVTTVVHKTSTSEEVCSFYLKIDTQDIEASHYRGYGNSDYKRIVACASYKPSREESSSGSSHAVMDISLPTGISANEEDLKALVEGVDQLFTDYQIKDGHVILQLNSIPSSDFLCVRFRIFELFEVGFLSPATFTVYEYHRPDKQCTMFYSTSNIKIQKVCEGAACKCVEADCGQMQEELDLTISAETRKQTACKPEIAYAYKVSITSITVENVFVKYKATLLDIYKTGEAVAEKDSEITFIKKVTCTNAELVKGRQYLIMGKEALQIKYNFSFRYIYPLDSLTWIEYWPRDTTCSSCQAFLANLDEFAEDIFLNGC

LPS-induced C5a production from human blood (human C5 [1]): blocks LPS-induced C5a production
Substance: zilucoplan
binding to C5b; C5b binding to C6 (C5b): binds to C5b, thereby competitively inhibiting C5b binding to C6 | C5 cleavage (C5): inhibit C5 cleavage | human C5 cleavage (human C5 [2]): does bind and inhibit human C5 cleavage | rodent C5 cleavage (rodent C5): little to no effect
